Measured values from different studies.
In brackets after ≈: the same amount, converted by molar mass.

COC(CNC1=CC2=NCCc3c[nH]c(c32)C1=O)c1c[nH]c2ccccc12 (stereo not drawn)
IC50 (Babesia divergens; parasite growth, SYBR Green; 60 h, blood stage): 0.578 µM

N#Cc1c(-c2ccc(OCc3ccccc3)cc2)c(C(N)=S)c(N)n(N)c1=O
inhibition zone (Enterobacter cloacae; microbial growth, well diffusion; ATCC23355; 500 µg/mL): 15 mm

CN(Cc1ccc(C2(C(F)(F)F)CC2)cc1)Cc1cccc2ccccc12
inhibition zone (Trichophyton mentagrophytes; microbial growth, disc diffusion; ATCC18748; 0.001 µg/mL, 72 h): 8.5 mm

C[C@@H]1[C@H](O)[C@@H](C)/C=C/C=C/C=C/C=C/C=C/C=C/C=C/[C@H](O[C@@H]2O[C@H](C)[C@@H](O)[C@H](N)[C@@H]2O)C[C@@H]2O[C@](O)(C[C@@H](O)C[C@@H](O)[C@H](O)CC[C@@H](O)C[C@@H](O)CC(=O)O[C@H]1C)C[C@H](O)[C@H]2C(=O)O
MIC (Trichophyton mentagrophytes; microbial growth, broth dilution; ATCC9533; 96 h): 8 µg/mL (≈ 8.66 µM)

CN(Cc1ccc(C(C)(C)C)cc1)Cc1cccc2ccccc12
inhibition zone (Trichophyton mentagrophytes; microbial growth, disc diffusion; ATCC18748; 0.0005 µg/mL, 72 h): 14.5 mm

Cc1c(C(N)=O)c(N)n(N)c(=O)c1C#N
inhibition zone (Enterobacter cloacae; microbial growth, well diffusion; ATCC23355; 500 µg/mL): 21 mm

O=C1C(NCCc2c[nH]c3ccccc23)=CC2=NCCc3c[nH]c1c32
IC50 (Babesia divergens; parasite growth, SYBR Green; 60 h, blood stage): 0.97 µM

Cc1c(C(N)=S)c(N)n(N)c(=O)c1C#N
inhibition zone (Enterobacter cloacae; microbial growth, well diffusion; ATCC23355; 500 µg/mL): 19 mm

O=C1C=C2NCCc3c[nH]c(c32)C1=O
IC50 (Babesia divergens; parasite growth, SYBR Green; 60 h, blood stage): 10 µM
